Results reported in ChEMBL document CHEMBL2163316, “Discovery of (S)-6-(3-cyclopentyl-2-(4-(trifluoromethyl)-1H-imidazol-1-yl)propanamido)nicotinic acid as a hepatoselective glucokinase activator clinical candidate for treating type 2 diabetes mellitus” (J Med Chem, 2012).
Values after ≈ are worked out from the molar mass of the structure shown.

How the values were obtained:
[1] = Kinetic solubility of the compound; format: physicochemical; conditions: read-out: Kinetic_solubility
[2] = test system: Rattus norvegicus; assay: fAUC (0 to 24 hrs) in rat at 1 mg/kg, iv; format: ADME, organism-based; set-up: dose 1 mg/kg, route intravenous; conditions: in vivo
[3] = test system: Rattus norvegicus; assay: fAUC (0 to 24 hrs) in rat at 5 mg/kg, po; format: ADME, organism-based; set-up: dose 5 mg/kg, route oral; conditions: in vivo
[4] = test system: Rattus norvegicus; assay: fCmax in rat at 1 mg/kg, iv; format: ADME, organism-based; set-up: dose 1 mg/kg, route intravenous; conditions: in vivo
[5] = test system: Rattus norvegicus; assay: fCmax in rat at 5 mg/kg, po; format: ADME, organism-based; set-up: dose 5 mg/kg, route oral; conditions: in vivo
[6] = Volume of distribution at steady state in rat at 1 mg/kg, iv; format: ADME, organism-based; set-up: dose 1 mg/kg, route intravenous; conditions: in vivo, read-out: Vdss
Procedure, shortened: (§1)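 Pharmacokinetic parameters are the geometric mean of n = 2 animals per group unless otherwise noted.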

[7] = Oral bioavailability in rat at 5 mg/kg; format: ADME, organism-based; conditions: in vivo; procedure, shortened: as §1
[8] = test system: Canis familiaris; assay: fAUC (0 to 24 hrs) in dog at 1 mg/kg, iv; format: ADME, organism-based, Canis lupus familiaris; set-up: dose 1 mg/kg, route intravenous; conditions: in vivo
[9] = test system: Canis familiaris; assay: fAUC (0 to 24 hrs) in dog at 5 mg/kg, po; format: ADME, organism-based, Canis lupus familiaris; set-up: dose 5 mg/kg, route oral; conditions: in vivo
[10] = test system: Canis familiaris; assay: fCmax in dog at 1 mg/kg, iv; format: ADME, organism-based, Canis lupus familiaris; set-up: dose 1 mg/kg, route intravenous; conditions: in vivo
[11] = test system: Canis familiaris; assay: fCmax in dog at 5 mg/kg, po; format: ADME, organism-based, Canis lupus familiaris; set-up: dose 5 mg/kg, route oral; conditions: in vivo
[12] = Volume of distribution at steady state in dog at 1 mg/kg, iv; format: ADME, organism-based, Canis lupus familiaris; set-up: dose 1 mg/kg, route intravenous; conditions: in vivo, read-out: Vdss; procedure, shortened: as §1
[13] = Oral bioavailability in dog at 5 mg/kg; format: ADME, organism-based, Canis lupus familiaris; conditions: in vivo
[14] = test system: Rhesus monkey; assay: fAUC (0 to 24 hrs) in monkey at 0.5 mg/kg, iv; format: ADME, organism-based, Macaca mulatta; set-up: dose 0.5 mg/kg, route intravenous; conditions: in vivo
[15] = test system: Rhesus monkey; assay: fAUC (0 to 24 hrs) in monkey at 3 mg/kg, po; format: ADME, organism-based, Macaca mulatta; set-up: dose 3 mg/kg, route oral; conditions: in vivo
[16] = test system: Rhesus monkey; assay: fCmax in monkey at 0.5 mg/kg, iv; format: ADME, organism-based, Macaca mulatta; set-up: dose 0.5 mg/kg, route intravenous; conditions: in vivo
[17] = test system: Rhesus monkey; assay: fCmax in monkey at 3 mg/kg, po; format: ADME, organism-based, Macaca mulatta; set-up: dose 3 mg/kg, route oral; conditions: in vivo
[18] = Volume of distribution at steady state in monkey at 0.5 mg/kg, iv; format: ADME, organism-based, Macaca mulatta; set-up: dose 0.5 mg/kg, route intravenous; conditions: rhesus monkey, in vivo, read-out: Vdss; procedure, shortened: as §1
[19] = Oral bioavailability in monkey at 3 mg/kg; format: ADME, organism-based, Macaca mulatta; conditions: rhesus monkey, in vivo; procedure, shortened: as §1
[20] = Drug excretion in rat bile; format: ADME, tissue-based; conditions: read-out: Drug excretion
[21] = Renal excretion in rat; format: ADME, organism-based, Kidney; conditions: urine, read-out: Drug excretion
[22] = Thermodynamic solubility of the compound at pH 6.5; format: physicochemical; conditions: buffer, read-out: Therm_solubility
[23] = Ratio of free drug uptake in liver to plasma of Wistar rat at 100 mg/kg, po administered for 28 days measured 4 hrs post last dosing; format: ADME, organism-based; set-up: dose 100 mg/kg, route oral
Procedure, shortened: (§2)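 Oral repeat dosing: rats for 28 days, dogs for 4 days. Plasma, liver, pancreas and brain were sampled at 4 h postdose on the last day. Ratios use free drug concentrations, converted with unbound fractions from equilibrium dialysis (plasma at 50 μM, tissues at 1 μM). BLQ = below limit of quantification.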

[24] = Ratio of free drug uptake in pancreas to plasma of Wistar rat at 100 mg/kg, po administered for 28 days measured 4 hrs post last dosing; format: ADME, organism-based; set-up: dose 100 mg/kg, route oral; procedure, shortened: as §2
[25] = Ratio of free drug uptake in brain to plasma of Wistar rat at 100 mg/kg, po administered for 28 days measured 4 hrs post last dosing; format: ADME, organism-based; set-up: dose 100 mg/kg, route oral; conditions: BLD = below limit of detection; procedure, shortened: as §2
[26] = Ratio of free drug uptake in liver to plasma of dog at 50 mg/kg, po administered for 4 days measured 4 hrs post last dosing; format: ADME, organism-based, Canis lupus familiaris; set-up: dose 50 mg/kg, route oral; procedure, shortened: as §2
[27] = Ratio of free drug uptake in pancreas to plasma of dog at 50 mg/kg, po administered for 4 days measured 4 hrs post last dosing; format: ADME, organism-based, Canis lupus familiaris; set-up: dose 50 mg/kg, route oral; procedure, shortened: as §2
[28] = Ratio of free drug uptake in brain to plasma of dog at 50 mg/kg, po administered for 4 days measured 4 hrs post last dosing; format: ADME, organism-based, Canis lupus familiaris; set-up: dose 50 mg/kg, route oral; conditions: read-out: BPR; procedure, shortened: as §2
[29] = Fraction absorbed in portal vein cannulated rat at 5 mg/kg, po; conditions: in vivo, read-out: Fabs

O=C(O)c1ccc(NC(=O)[C@H](CC2CCCC2)n2cnc(C(F)(F)F)c2)nc1 [PF-04991532] showed a solubility kinetic [1] of 524 µM (≈ 208 µg/mL), a fAUC [2] of 34.7 ng·h/mL and a fAUC [3] of 30.3 ng·h/mL. For the same compound, the fCmax [4] was 176 ng/mL, the fCmax [5] was 5.4 ng/mL and the Vd [6] was 2 L/kg. The bioavailability [7] was 18%, the fAUC [8] was 79.1 ng·h/mL and the fAUC [9] was 72.6 ng·h/mL. The fCmax [10] was 479 ng/mL, the fCmax [11] was 23.3 ng/mL and the Vd [12] was 1.6 L/kg. It also gave a bioavailability [13] of 18%, a fAUC [14] of 46.2 ng·h/mL and a fAUC [15] of 94.7 ng·h/mL. It also gave a fCmax [16] of 219 ng/mL, a fCmax [17] of 13.6 ng/mL and a Vd [18] of 0.7 L/kg. The bioavailability [19] was 35%, the dose excreted [20] was 62% and the dose excreted [21] was 11%. It also gave a solubility thermodynamic [22] of 4200 µg/mL (≈ 10.6 mM), a Kp uu at 4 h [23] of 10.5 and a Kp uu at 4 h [24] of 0.14. The BPR [25] was “BLD”, the Kp uu at 4 h [26] was 14.5 and the Kp uu at 4 h [27] was 0.25. The Kp uu at 4 h [28] was 0.009 and the Fa [29] was 53%.
